How the values were obtained:
[1] = Antiproliferative activity against human H460 cells at 10 uM after 72 hrs by MTS assay; type: functional, NCI-H460
U-251 = test: Antiproliferative activity against human U251 cells at 10 uM after 72 hrs by MTS assay; type: functional
Method in brief: (§1)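 Single-concentration screen. Cells at 4 × 10^4 cells/ml, seeded and incubated overnight, then given 10 µM compound in DMSO for 72 h (37 °C, 5% CO2), with DMSO-only controls. MTS added for 4 h and A490 read. Percent inhibition = (1 − OD490 treated/OD490 control) × 100, from triplicate experiments.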

[2] = Antiproliferative activity against human Bel7402 cells at 10 uM after 72 hrs by MTS assay; type: functional, Bel-7402
NCI-H1975 = test: Antiproliferative activity against human NCI-H1975 cells at 10 uM after 72 hrs by MTS assay; type: functional; method in brief: as §1
[3] = Antiproliferative activity against human PM8910 cells at 10 uM after 72 hrs by MTS assay; type: functional
[4] = Antiproliferative activity against human HCC827 cells at 10 uM after 72 hrs by MTS assay; type: functional
A549 = test: Antiproliferative activity against human A549 cells at 10 uM after 72 hrs by MTS assay; type: functional
[5] = Antiproliferative activity against human SGC7901 cells at 10 uM after 72 hrs by MTS assay; type: functional, SGC-7901
[6] = Antiproliferative activity against human SKBR3 cells at 10 uM after 72 hrs by MTS assay; type: functional, SK-BR-3; method in brief: as §1

| SMILES | Activity [1] [%] | Activity (U-251) [%] | Activity [2] [%] | Activity (NCI-H1975) [%] | Activity [3] [%] | Activity [4] [%] | Activity (A549) [%] | Activity [5] [%] | Activity [6] [%] |
| --- | --- | --- | --- | --- | --- | --- | --- | --- | --- |
| CCOC(=O)c1ccc(/N=C2\C(=O)Nc3ccc(Cl)cc32)c(Nc2cc(OC)cc(OC)c2)c1 | 57.08 | 7.98 | 28.63 | 65.83 | 42.24 | 41.43 | 32.9 | 64.74 | 41.17 |
| O=C1Nc2ccc(Cl)cc2/C1=N/c1ccc2nc(S)[nH]c2c1 | 5.31 | -4.89 | 10.23 | 26.56 | 10.36 | 19.19 | 11.87 | 4.79 | 8.27 |
| Nc1nc(N2CCOCC2)ccc1/N=C1\C(=O)Nc2ccc(Cl)cc21 | 37.48 | -0.07 | 18.8 | 56.34 | 26.03 | 33.66 | 34.07 | 18.63 | 17.97 |
| O=C1Nc2ccc(Cl)cc2/C1=N/NC(=O)c1ccco1 | 17.15 | 12.52 | 12.57 | 27.45 | 15.69 | 7.22 | 11.52 | 10.02 | 23.68 |
| O=C1Nc2ccc(Cl)cc2/C1=C/c1c[nH]c2ncccc12 | 48.99 | 5.49 | 34.51 | 48.72 | 29.28 | 25.9 | 34.13 | 31.4 | 10.07 |
| COc1cc(OC)c(/C=C2\C(=O)Nc3ncccc32)c(OC)c1 | 53.98 | 7.46 | 40.41 | 66.49 | 41.21 | 17.03 | 39.96 | 35.63 | 2.1 |
| O=C1Nc2ncccc2/C1=C/c1ccc(N2CCN(C(=O)CCCl)CC2)cc1 | 7.98 | -2.81 | 12.01 | 17.66 | 14.97 | 13.18 | 5.2 | 5.55 | 10.56 |
| O=C1Nc2ccccc2/C1=C/c1ccc(N2CCN(C(=O)c3ccccc3)CC2)cc1 | 35.67 | 11.33 | 30.87 | 42.39 | 40.43 | 53.47 | 23.47 | 23.7 | 27.26 |
| O=C1Nc2ncccc2/C1=C/c1ncc[nH]1 | 13.74 | -2.99 | 3.18 | 22.81 | 0.71 | -5.39 | 6.76 | 12.69 | -0.35 |
| O=C1Nc2ncccc2/C1=C/c1ccc(N2CCOCC2)cc1 | 32.46 | -3.95 | 9.16 | 9.21 | -1.48 | 10.19 | 12.18 | 21.38 | 2.52 |
| O=C1Nc2ccc(Cl)cc2/C1=N/c1ccc2ncccc2c1 | 24.3 | -1.16 | 0.92 | 48.22 | 17.04 | 36.53 | 33.82 | 11.48 | 24.97 |
| O=CN1CCN(c2ccc(/C=C3\C(=O)Nc4ccccc43)cc2)CC1 | 32.06 | 2.24 | 25.97 | 27.15 | 27.47 | 26.61 | 25.54 | 16.5 | 7.42 |
| O=C1Nc2ncccc2/C1=C/c1ccccc1C(F)(F)F | 16.53 | -5.87 | 7.05 | 31.12 | 29.66 | 1.3 | 11.09 | 13.97 | 5.96 |
| CCn1c2ccccc2c2cc(/N=C3/C(=O)Nc4ccc(Cl)cc43)ccc21 | 30.28 | 8.03 | 16.52 | 59.78 | 24.55 | 37.81 | 26.46 | 15.22 | 20.02 |
| O=C1Nc2ccccc2/C1=C/c1ccc(N2CCOCC2)cc1 | 26.56 | 1.92 | 23.53 | 28.96 | 14.19 | 34.26 | 37.09 | 17.89 | 11.93 |
| O=CN1CCN(c2ccc(/C=C3\C(=O)Nc4ncccc43)cc2)CC1 | 13.68 | -12.2 | 15.45 | 23.51 | 10.13 | 14.61 | 0.14 | 9.66 | 7.8 |
| O=C1Nc2ccc(Cl)cc2/C1=N/c1ccc2cc[nH]c2c1 | 17.08 | -5.47 | 5.59 | 47.6 | 11.93 | 24.95 | 10.2 | -0.27 | 14.03 |
| C=CC(=O)N1CCN(c2ccc(/C=C3\C(=O)Nc4ncccc43)cc2)CC1 | 7.69 | 12.58 | 12.29 | 35.6 | 19.94 | 22.4 | 25.1 | 6.35 | 13.65 |
| O=C1Nc2ccc(Cl)cc2/C1=N/c1ccc2[nH]ccc2c1 | 9.99 | 26.95 | 13.44 | 21.92 | 10.94 | 20.17 | -10.32 | 12.49 | 11.83 |
| Cc1cc2cc(/N=C3\C(=O)Nc4ccc(Cl)cc43)ccc2[nH]1 | 8.51 | 7.94 | 6.73 | 26.35 | 12.97 | 23.12 | 7.35 | 7.05 | 9.84 |
| O=C1Nc2ncccc2/C1=C/c1c[nH]c2ccccc12 | 7.2 | 0.83 | 18.98 | 13.11 | 3.22 | 7.27 | 5.4 | 24.68 | 2.64 |
| O=C1Nc2ccc(Cl)cc2/C1=N/NC(=O)c1ccc(N2CCOCC2)c([N+](=O)[O-])c1 | 7.06 | -8.37 | 0.27 | 17.93 | 8.98 | 3.85 | 7.93 | 0.54 | 11.88 |
| CCOC(=O)c1ccc(/N=C2\C(=O)Nc3ccc(Cl)cc32)c(N2CCOCC2)n1 | 14.19 | 7.69 | 8.58 | 34.78 | 21.97 | 18.58 | 24.53 | 2.89 | 14.58 |
| Cn1cc(/C=C2/C(=O)Nc3ncccc32)c2ccccc21 | 19.17 | -0.65 | 24.47 | 38.04 | 22.23 | 37.21 | 11.36 | 22.39 | 8.29 |
| O=C1Nc2ncccc2/C1=C/c1ccc(N2CCN(C(=O)c3ccccc3)CC2)cc1 | 17.24 | 3.44 | 17.58 | 35.62 | 13.74 | 21.77 | 10.59 | 15.99 | 9.07 |
| O=C1Nc2ncccc2/C1=C/c1c[nH]c2ccc(Br)cc12 | 39.48 | 5.06 | 42.22 | 71.46 | 40.59 | 39.64 | 29.66 | 32.51 | 27.26 |

Source: ChEMBL document CHEMBL3352626, “Synthesis and biological evaluation of novel oxindole-based RTK inhibitors as anti-cancer agents” (Bioorg Med Chem, 2014)
